Measurements as given in ChEMBL document CHEMBL1153278, “Discovery of novel non-peptidic beta-alanine piperazine amide derivatives and their optimization to achiral, easily accessible, potent and selective somatostatin sst1 receptor antagonists” (Bioorg Med Chem Lett, 2009).

Key:
[1] = biological target: Somatostatin receptor type 1 (Rattus norvegicus, UniProt P28646); experiment: Binding affinity to rat sst1 receptor
Procedure, shortened: (§1)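 Receptor binding run on rat sst1 and sst2 and on human sst1–sst5; affinities given as pKd, mean ± SEM of 3–6 experiments.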

[2] = biological target: Somatostatin receptor type 2 (Rattus norvegicus, UniProt P30680); experiment: Binding affinity to rat sst2 receptor; procedure, shortened: as §1
[3] = biological target: Somatostatin receptor type 2 (Homo sapiens, UniProt P30874); experiment: Binding affinity to human sst2 receptor; procedure, shortened: as §1
V79 = experiment: Genotoxicity in Chinese hamster V79 cells by micronucleus test; format: toxicity, cell-based, Cricetulus griseus
[4] = Apparent terminal half life in mouse plasma at 10 umol/kg, iv and 30 umol/kg, po; format: ADME, organism-based; conditions: read-out: beta t1/2 (converted)
Procedure, shortened: (§2)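 Mice dosed by the intravenous and the oral route; drug levels followed in both plasma and brain; apparent terminal half-life taken from plasma; oral bioavailability estimated.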

[5] = biological target: T1, Somatostatin receptor type 1 (Homo sapiens, UniProt P30872); experiment: Antagonist activity at human sst1 receptor assessed as inhibition of forskolin-stimulated cAMP accumulation by luciferase assay; format: functional
[6] = biological target: Somatostatin receptor type 1 (Rattus norvegicus) (UniProt P28646); experiment: Antagonist activity at rat sst1 receptor assessed as inhibition of forskolin-stimulated cAMP accumulation by luciferase assay; format: functional
[7] = Ratio of drug level in brain to plasma in mouse at 10 umol/kg, iv and 30 umol/kg, po; format: ADME, organism-based
Procedure, shortened: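 Pharmacokinetic study in mice given a single intravenous dose or an oral dose. Drug concentrations were measured in plasma and brain over time after each route. The brain/plasma concentration ratio was derived for each route.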

D(4) dopamine receptor = biological target: T2, D(4) dopamine receptor (Homo sapiens, UniProt P21917); experiment: Binding affinity to dopamine D4 receptor
T2 sequence (P21917 whole entry): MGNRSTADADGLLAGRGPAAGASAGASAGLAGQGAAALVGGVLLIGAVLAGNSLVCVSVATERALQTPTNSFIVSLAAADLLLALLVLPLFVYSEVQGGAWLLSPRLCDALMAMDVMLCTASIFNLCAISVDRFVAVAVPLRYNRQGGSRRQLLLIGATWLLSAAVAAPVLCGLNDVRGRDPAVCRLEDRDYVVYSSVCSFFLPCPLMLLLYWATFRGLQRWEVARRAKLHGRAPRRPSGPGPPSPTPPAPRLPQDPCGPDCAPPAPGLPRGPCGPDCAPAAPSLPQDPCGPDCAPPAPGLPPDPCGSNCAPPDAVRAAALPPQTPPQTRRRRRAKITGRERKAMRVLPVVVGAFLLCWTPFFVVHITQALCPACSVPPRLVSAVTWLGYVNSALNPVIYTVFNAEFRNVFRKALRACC

[8] = Binding affinity to adrenergic alpha1 receptor
Cytochrome P450 2C19 = Cytochrome P450 2C19 (Homo sapiens, UniProt P33261); experiment: Inhibition of human CYP2C19 by microplate-based direct fluorometric assay; format: ADME
D(2) dopamine receptor = D(2) dopamine receptor (Homo sapiens, UniProt P14416); experiment: Binding affinity to dopamine D2 receptor
Cytochrome P450 3A4 = Cytochrome P450 3A4 (Homo sapiens, UniProt P08684); experiment: Inhibition of human CYP3A4 by microplate-based direct fluorometric assay; format: ADME
[9] = biological target: Somatostatin receptor type 5 (Homo sapiens, UniProt P35346); experiment: Binding affinity to human sst5 receptor; procedure, shortened: as §1
[10] = Tmax in mouse at 10 umol/kg, iv and 30 umol/kg, po; format: ADME, organism-based; conditions: in vivo; procedure, shortened: as §2
[11] = Oral bioavailability in mouse at 30 umol/kg; format: ADME, organism-based; conditions: in vivo; procedure, shortened: as §2
Cytochrome P450 2D6 = Cytochrome P450 2D6 (Homo sapiens, UniProt P10635); experiment: Inhibition of human CYP2D6 by microplate-based direct fluorometric assay; format: ADME
Cytochrome P450 1A2 = biological target: T3, Cytochrome P450 1A2 (Homo sapiens, UniProt P05177); experiment: Inhibition of human CYP1A2 by microplate-based direct fluorometric assay; format: ADME
T3 sequence (P05177 whole entry): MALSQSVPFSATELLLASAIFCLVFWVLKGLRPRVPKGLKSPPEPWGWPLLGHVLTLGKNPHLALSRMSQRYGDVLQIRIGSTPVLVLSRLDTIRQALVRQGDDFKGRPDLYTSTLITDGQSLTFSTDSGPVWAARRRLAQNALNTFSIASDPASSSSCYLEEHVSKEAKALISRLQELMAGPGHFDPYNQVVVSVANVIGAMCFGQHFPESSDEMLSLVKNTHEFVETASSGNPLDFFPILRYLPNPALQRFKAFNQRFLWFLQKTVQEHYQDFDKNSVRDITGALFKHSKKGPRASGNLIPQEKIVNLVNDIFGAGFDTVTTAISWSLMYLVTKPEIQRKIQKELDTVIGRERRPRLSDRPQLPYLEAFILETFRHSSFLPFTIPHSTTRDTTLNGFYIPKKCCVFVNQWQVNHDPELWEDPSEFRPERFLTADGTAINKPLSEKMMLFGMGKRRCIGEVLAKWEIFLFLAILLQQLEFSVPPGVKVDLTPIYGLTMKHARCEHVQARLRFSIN

[12] = biological target: T1, Somatostatin receptor type 1; experiment: Binding affinity to human sst1 receptor; procedure, shortened: as §1
[13] = biological target: Somatostatin receptor type 4 (Homo sapiens, UniProt P31391); experiment: Binding affinity to human sst4 receptor; procedure, shortened: as §1
[14] = biological target: Somatostatin receptor type 3 (Homo sapiens, UniProt P32745); experiment: Binding affinity to human sst3 receptor; procedure, shortened: as §1
Rattus norvegicus = species: Rattus norvegicus; experiment: Selectivity for rat sst1 receptor over rat sst2 receptor

Chain of Somatostatin receptor type 2 (Rattus norvegicus, UniProt P30680) (P30680 whole entry): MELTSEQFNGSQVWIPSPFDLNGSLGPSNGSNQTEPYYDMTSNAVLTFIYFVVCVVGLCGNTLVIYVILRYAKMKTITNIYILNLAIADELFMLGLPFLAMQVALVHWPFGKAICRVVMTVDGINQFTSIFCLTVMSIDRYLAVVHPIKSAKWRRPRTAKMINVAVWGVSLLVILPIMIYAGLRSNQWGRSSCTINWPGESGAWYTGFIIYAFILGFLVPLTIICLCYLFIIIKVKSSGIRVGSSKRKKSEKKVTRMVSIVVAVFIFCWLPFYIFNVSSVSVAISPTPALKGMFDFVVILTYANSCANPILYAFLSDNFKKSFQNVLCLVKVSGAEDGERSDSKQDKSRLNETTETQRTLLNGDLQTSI
Chain of Somatostatin receptor type 1 (Rattus norvegicus, UniProt P28646) (P28646 whole entry): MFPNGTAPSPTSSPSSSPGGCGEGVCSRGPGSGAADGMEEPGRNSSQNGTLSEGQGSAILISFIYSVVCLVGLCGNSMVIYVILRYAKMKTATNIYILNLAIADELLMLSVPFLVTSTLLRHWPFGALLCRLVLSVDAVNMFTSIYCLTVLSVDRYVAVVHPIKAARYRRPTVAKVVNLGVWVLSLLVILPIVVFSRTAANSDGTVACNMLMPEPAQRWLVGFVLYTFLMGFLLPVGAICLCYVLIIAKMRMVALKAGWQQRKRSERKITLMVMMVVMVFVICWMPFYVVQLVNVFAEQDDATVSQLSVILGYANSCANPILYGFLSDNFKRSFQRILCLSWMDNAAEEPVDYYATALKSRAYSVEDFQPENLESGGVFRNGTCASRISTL
T1 sequence (P30872 whole entry): as the sequence (P28646 whole entry) above, with P8S, T11S, S16P, G20S, V25G, C26G, S32A, S45A, A385T, S389T counted along it
Chain of Somatostatin receptor type 4 (P31391 whole entry): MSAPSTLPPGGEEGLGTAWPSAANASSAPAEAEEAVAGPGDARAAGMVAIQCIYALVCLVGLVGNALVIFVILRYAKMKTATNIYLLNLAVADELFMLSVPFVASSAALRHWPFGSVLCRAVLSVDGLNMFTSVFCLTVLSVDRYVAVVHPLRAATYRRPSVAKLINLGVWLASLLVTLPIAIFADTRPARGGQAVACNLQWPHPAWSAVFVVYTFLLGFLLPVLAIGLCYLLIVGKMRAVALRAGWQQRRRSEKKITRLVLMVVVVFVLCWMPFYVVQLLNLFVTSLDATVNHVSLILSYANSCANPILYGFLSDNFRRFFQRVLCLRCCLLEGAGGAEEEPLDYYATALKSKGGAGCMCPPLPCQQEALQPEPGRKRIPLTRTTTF
Chain of Somatostatin receptor type 3 (P32745 whole entry): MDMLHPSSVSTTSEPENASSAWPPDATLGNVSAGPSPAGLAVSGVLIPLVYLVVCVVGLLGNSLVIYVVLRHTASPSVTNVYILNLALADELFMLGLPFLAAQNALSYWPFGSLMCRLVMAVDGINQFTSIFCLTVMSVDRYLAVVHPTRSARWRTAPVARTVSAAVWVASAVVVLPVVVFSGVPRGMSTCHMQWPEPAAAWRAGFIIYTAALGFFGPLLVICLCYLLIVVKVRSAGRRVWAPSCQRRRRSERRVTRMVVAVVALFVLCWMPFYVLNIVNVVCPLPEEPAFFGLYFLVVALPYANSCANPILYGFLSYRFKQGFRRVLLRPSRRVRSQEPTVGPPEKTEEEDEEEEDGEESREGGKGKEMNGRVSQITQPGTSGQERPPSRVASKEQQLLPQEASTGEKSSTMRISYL
Chain of Somatostatin receptor type 2 (Homo sapiens, UniProt P30874) (P30874 whole entry): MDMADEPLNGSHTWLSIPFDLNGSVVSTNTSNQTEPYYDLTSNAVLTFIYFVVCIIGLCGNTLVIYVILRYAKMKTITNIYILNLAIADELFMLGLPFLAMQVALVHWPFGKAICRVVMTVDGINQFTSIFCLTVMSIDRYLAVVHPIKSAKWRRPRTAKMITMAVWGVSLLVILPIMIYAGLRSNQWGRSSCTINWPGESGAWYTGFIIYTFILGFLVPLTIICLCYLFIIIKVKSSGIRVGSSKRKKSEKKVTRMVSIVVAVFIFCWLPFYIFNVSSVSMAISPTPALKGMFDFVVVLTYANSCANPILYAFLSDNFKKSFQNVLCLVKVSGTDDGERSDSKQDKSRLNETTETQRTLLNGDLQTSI
Chain of Cytochrome P450 2D6 (P10635 whole entry): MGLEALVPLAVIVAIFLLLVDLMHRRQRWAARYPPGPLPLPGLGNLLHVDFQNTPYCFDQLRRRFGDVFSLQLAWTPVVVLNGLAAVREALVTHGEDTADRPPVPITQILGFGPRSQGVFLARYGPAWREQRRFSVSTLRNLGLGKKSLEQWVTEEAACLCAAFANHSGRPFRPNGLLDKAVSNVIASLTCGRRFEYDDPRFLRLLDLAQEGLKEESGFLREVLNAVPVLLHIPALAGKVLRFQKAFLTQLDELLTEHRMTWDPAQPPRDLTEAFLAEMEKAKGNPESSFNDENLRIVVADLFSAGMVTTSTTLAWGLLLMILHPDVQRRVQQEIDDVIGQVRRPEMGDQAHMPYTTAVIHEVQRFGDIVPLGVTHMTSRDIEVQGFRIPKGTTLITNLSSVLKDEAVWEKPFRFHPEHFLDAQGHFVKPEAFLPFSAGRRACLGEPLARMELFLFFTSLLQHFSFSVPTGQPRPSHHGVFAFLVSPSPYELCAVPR
Chain of Somatostatin receptor type 1 (Rattus norvegicus) (P28646 whole entry): as the sequence (P28646 whole entry) above
Chain of D(2) dopamine receptor (P14416 whole entry): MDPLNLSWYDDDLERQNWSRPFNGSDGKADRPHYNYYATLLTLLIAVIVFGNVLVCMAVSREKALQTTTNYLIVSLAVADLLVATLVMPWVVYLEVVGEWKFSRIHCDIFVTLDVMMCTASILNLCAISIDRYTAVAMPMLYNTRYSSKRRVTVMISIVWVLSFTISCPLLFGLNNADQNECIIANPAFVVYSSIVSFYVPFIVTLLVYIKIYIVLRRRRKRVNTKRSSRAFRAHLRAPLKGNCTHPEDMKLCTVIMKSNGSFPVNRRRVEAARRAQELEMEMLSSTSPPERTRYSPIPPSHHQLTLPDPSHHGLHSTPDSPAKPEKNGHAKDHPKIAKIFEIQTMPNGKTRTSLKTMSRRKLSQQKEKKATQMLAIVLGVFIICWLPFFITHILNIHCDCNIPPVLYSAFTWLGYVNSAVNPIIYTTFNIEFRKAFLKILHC
Chain of Cytochrome P450 3A4 (P08684 whole entry): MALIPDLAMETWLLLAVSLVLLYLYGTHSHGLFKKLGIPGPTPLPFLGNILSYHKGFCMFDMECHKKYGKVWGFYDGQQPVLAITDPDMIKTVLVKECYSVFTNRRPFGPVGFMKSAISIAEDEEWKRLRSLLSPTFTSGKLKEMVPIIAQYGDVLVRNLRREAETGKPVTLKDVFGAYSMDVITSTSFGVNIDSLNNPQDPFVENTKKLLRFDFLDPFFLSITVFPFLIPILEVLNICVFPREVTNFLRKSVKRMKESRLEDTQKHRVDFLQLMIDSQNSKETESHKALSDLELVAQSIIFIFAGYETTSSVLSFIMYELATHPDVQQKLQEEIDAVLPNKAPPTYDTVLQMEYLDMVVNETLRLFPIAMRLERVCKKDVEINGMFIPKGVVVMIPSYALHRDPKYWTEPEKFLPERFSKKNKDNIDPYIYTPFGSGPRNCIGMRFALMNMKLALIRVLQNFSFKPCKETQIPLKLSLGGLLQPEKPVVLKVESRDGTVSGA
Chain of Cytochrome P450 2C19 (P33261 whole entry): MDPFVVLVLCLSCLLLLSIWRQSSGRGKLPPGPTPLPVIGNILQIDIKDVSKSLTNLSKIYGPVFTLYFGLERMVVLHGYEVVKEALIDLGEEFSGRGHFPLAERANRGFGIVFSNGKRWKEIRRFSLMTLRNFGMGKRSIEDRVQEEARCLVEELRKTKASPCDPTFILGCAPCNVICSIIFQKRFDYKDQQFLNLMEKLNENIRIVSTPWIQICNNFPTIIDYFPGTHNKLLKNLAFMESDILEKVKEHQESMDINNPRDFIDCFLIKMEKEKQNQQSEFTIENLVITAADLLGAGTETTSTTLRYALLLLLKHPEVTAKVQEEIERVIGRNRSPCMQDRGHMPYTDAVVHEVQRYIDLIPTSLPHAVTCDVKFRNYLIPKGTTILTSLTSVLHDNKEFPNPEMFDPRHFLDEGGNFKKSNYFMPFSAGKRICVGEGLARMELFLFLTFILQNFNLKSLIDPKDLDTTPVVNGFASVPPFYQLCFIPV
Chain of Somatostatin receptor type 5 (P35346 whole entry): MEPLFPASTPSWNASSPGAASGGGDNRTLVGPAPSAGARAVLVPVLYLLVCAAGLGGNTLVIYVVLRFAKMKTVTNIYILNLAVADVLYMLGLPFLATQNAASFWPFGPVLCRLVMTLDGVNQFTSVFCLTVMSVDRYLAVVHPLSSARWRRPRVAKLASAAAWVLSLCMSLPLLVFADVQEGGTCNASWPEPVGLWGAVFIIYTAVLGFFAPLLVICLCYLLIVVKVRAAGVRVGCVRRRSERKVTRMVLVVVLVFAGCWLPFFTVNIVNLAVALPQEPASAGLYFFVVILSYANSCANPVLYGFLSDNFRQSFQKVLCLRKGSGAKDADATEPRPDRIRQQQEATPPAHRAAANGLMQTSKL

| SMILES | Kd [1] [nM] | Kd [2] [µM] | also measured |
| --- | --- | --- | --- |
| CN(CCC(=O)N1CCN(c2cccc(F)c2)CC1)CCC1c2ccccc2-c2ccccc21 | 3.63 | – | – |
| CN(CCC(=O)N1CCN(c2ccc([N+](=O)[O-])cc2)CC1)CCc1cccc2ccccc12 | 77.6 | 8.71 | – |
| CN(CCC(=O)N1CCN(c2ccc(F)cc2F)CC1)CCC1c2ccccc2-c2ccccc21 | 3.31 | – | – |
| CN(CCC(=O)N1CCN(c2ccc([N+](=O)[O-])cc2)CC1)CCC1c2ccccc2Sc2ccccc21 | 12.6 | 6.03 | – |
| CN(CCC(=O)N1CCN(c2cccc(C(F)(F)F)c2)CC1)CCC1c2ccccc2-c2ccccc21 | 61.7 | – | – |
| CN(CCC(=O)N1CCN(c2ccc(F)c(F)c2)CC1)CCC1c2ccccc2Oc2ccccc21 | 0.776 | 6.46 | Kd [3]: 6.92 µM; Activity (V79): Non-toxic; half-life [4]: 660 min; pKb [5]: 8.13; pKb [6]: 7.93; Kp [7]: > 1; Kd (D(4) dopamine receptor): 490 nM; pKd [8]: 6.55; IC50 (Cytochrome P450 2C19): > 10 µM; Kd (D(2) dopamine receptor): 490 nM; IC50 (Cytochrome P450 3A4): > 10 µM; Kd [9]: 14.5 µM; Tmax [10]: 1 h; bioavailability [11]: 19%; IC50 (Cytochrome P450 2D6): < 1000 nM; IC50 (Cytochrome P450 1A2): > 10 µM; Kd [12]: 1.62 nM; Kd [13]: 3390 nM; Kd [14]: 2820 nM; fold change (FC) (Rattus norvegicus): > 10000 |
| CN(CCC(=O)N1CCN(c2ccc([N+](=O)[O-])cc2)CC1)CCn1c2ccccc2c2ccccc21 | 331 | 14.5 | – |
| CN(CCC(=O)N1CCN(c2ccc([N+](=O)[O-])cc2)CC1)CCC1c2ccccc2Oc2ccccc21 | 0.891 | 6.76 | fold change (FC) (Rattus norvegicus): > 1000 |
| CN(CCC(=O)N1CCN(c2ccccc2C#N)CC1)CCC1c2ccccc2-c2ccccc21 | 4.57 | – | – |
| CN(CCC(=O)N1CCN(c2ccccc2Cl)CC1)CCC1c2ccccc2-c2ccccc21 | 24 | – | – |
| CCN(CCC(=O)N1CCN(c2ccc([N+](=O)[O-])cc2)CC1)CCC1c2ccccc2-c2ccccc21 | 0.955 | 1.82 | – |
| O=C(CCN(CCC1c2ccccc2-c2ccccc21)CC1CC1)N1CCN(c2ccc([N+](=O)[O-])cc2)CC1 | 45.7 | 6.92 | – |
| CN(CCC(=O)N1CCN(c2ccc([N+](=O)[O-])cc2)CC1)CCC(c1ccccc1)c1ccccc1 | 13.8 | 8.32 | – |
| Cc1cccc(C)c1N1CCN(C(=O)CCN(C)CCC2c3ccccc3-c3ccccc32)CC1 | > 1000 | – | – |
| CN(CCC(=O)N1CCN(c2ccc3nccn3n2)CC1)CCC1c2ccccc2-c2ccccc21 | 1.1 | – | – |
| CN(CCC(=O)N1CCN(c2cccc(Cl)c2)CC1)CCC1c2ccccc2-c2ccccc21 | 17.8 | – | – |
| CN(CCC(=O)N1CCN(c2ccncc2)CC1)CCC1c2ccccc2-c2ccccc21 | 21.4 | – | – |

| SMILES | Kd [1] [nM] | Kd [2] [µM] | also measured |
| --- | --- | --- | --- |
| CN(CCC(=O)N1CCN(c2ccc(F)cc2)CC1)CCC1c2ccccc2-c2ccccc21 | 1.95 | – | – |
| CN(CCC(=O)N1CCN(c2cccc(=O)n2C)CC1)CCC1c2ccccc2-c2ccccc21 | 2.14 | – | – |
| C=CCN(CCC(=O)N1CCN(c2ccc([N+](=O)[O-])cc2)CC1)CCC1c2ccccc2-c2ccccc21 | 7.08 | 4.07 | – |
| CN(CCC(=O)N1CCN(c2ccc(C(F)(F)F)cc2)CC1)CCC1c2ccccc2-c2ccccc21 | 31.6 | – | – |
| CN(CCC(=O)N1CCN(c2ccc(F)c(F)c2)CC1)CCC1c2ccccc2-c2ccccc21.Cl | 0.575 | 19.5 | Kd [3]: 12.3 µM; Activity (V79): Non-toxic; half-life [4]: 360 min; pKb [5]: 8.46; pKb [6]: 8.55; Kp [7]: > 1; Kd (D(4) dopamine receptor): 126 nM; pKd [8]: 6.53; IC50 (Cytochrome P450 2C19): > 10 µM; Kd (D(2) dopamine receptor): 776 nM; IC50 (Cytochrome P450 3A4): > 10 µM; Tmax [10]: 1 h; bioavailability [11]: 7%; IC50 (Cytochrome P450 2D6): 1300 nM; IC50 (Cytochrome P450 1A2): > 10 µM; Kd [12]: 5.37 nM; Kd [13]: 2400 nM; Kd [14]: 2690 nM; fold change (FC) (Rattus norvegicus): > 10000 |
| CN(CCC(=O)N1CCN(c2ccc3nonc3c2)CC1)CCC1c2ccccc2Oc2ccccc21 | 0.324 | 8.13 | Kd [12]: 2.14 nM; Kd [13]: 1450 nM; Kd [14]: 1620 nM; fold change (FC) (Rattus norvegicus): > 10000 |
| CC(C)N(CCC(=O)N1CCN(c2ccc([N+](=O)[O-])cc2)CC1)CCC1c2ccccc2-c2ccccc21 | 4.68 | 0.912 | – |
| CN(CCC(=O)N1CCN(c2ccc([N+](=O)[O-])cc2)CC1)CCC1c2ccccc2-c2ccccc21 | 0.708 | 6.92 | fold change (FC) (Rattus norvegicus): > 1000 |
| CN(CCC(=O)N1CCN(c2ccc3c(c2)OCO3)CC1)CCC1c2ccccc2-c2ccccc21 | 4.57 | – | – |
| CN(CCC(=O)N1CCN(c2ccc(=O)n(C)n2)CC1)CCC1c2ccccc2-c2ccccc21 | 6.61 | – | – |
| CN(CCC(=O)N1CCN(c2ccc(Cl)c(Cl)c2)CC1)CCC1c2ccccc2-c2ccccc21 | 1.91 | – | – |
| CN(CCC(=O)N1CCN(c2ccc([N+](=O)[O-])cc2)CC1)CCC1c2ccccc2Cc2ccccc21 | 29.5 | 18.6 | – |
| CN(CCC(=O)N1CCN(c2ccc([N+](=O)[O-])cc2)CC1)CCC1c2ccccc2C=Cc2ccccc21 | 11.5 | 5.13 | – |
| CN(CCC(=O)N1CCN(c2ccc3nonc3c2)CC1)CCC1c2ccccc2-c2ccccc21 | 0.741 | 4.17 | Kd [3]: 4.17 µM; Kd [12]: 2.63 nM; Kd [13]: 1150 nM; Kd [14]: 1200 nM; fold change (FC) (Rattus norvegicus): > 10000 |
| CN(CCC(=O)N1CCN(c2ccc([N+](=O)[O-])cc2)CC1)CCC1c2ccccc2CCc2ccccc21 | 18.2 | 3.47 | fold change (FC) (Rattus norvegicus): > 100 |
| CN(CCC(=O)N1CCN(c2ccc([N+](=O)[O-])cc2)CC1)CCc1ccc2ccccc2c1 | 275 | 16.6 | – |
| CN(CCC(=O)N1CCN(c2ccc(Cl)cc2)CC1)CCC1c2ccccc2-c2ccccc21 | 1.7 | – | – |
